Activity calls are given as the source filed them. The rule behind the calls is not given here.
Key:
[1] = test system: DU-145; experiment: Induction of apoptosis in human DU145 cells assessed as early apoptotic cells at 5 uM after 24 hrs in presence of TRAIL by Annexin V-FITC/propidium iodide staining-based high content screening assay (reference value: 0.3%); type: functional
Summary of the method: (§1)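 DU145 seeded 3×10^5/well, grown 24 h, treated 24 h with compound alone or plus TRAIL; harvested, stained with Annexin V-FITC/PI per kit protocol, quantified by high content screening; mean ± SD of three experiments.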

[2] = test system: DU-145; experiment: Induction of apoptosis in human DU145 cells assessed as viable cells at 5 uM after 24 hrs in presence of TRAIL by Annexin V-FITC/propidium iodide staining-based high content screening assay (reference value: 97.9%); type: functional; conditions: DU-145, 24 h, read-out: Activity; summary of the method: as §1
[3] = test system: DU-145; experiment: Induction of apoptosis in human DU145 cells assessed as early apoptotic cells at 5 uM after 24 hrs by Annexin V-FITC/propidium iodide staining-based high content screening assay (reference value: 0.3%); type: functional; summary of the method: as §1
[4] = test system: DU-145; experiment: Induction of apoptosis in human DU145 cells assessed as necrotic cells at 5 uM after 24 hrs in presence of TRAIL by Annexin V-FITC/propidium iodide staining-based high content screening assay (reference value: 1.6%); type: functional; summary of the method: as §1
[5] = test system: DU-145; experiment: Induction of apoptosis in human DU145 cells assessed as late apoptotic cells at 5 uM after 24 hrs by Annexin V-FITC/propidium iodide staining-based high content screening assay (reference value: 0.2%); type: functional; summary of the method: as §1
[6] = test system: MGC-803; experiment: Antiproliferative activity against human MGC803 cells after 72 hrs by MTT assay; type: functional, cell-based; conditions: MGC-803, 72 h
Summary of the method: (§2)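 Cells seeded 3,000/well, after 24 h medium replaced with compound at 64, 32, 16, 8, 4, 2, 1, 0.5 µM; 72 h exposure, MTT read-out at 570 nm; IC50 given as mean ± SD.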

[7] = test system: DU-145; experiment: Induction of apoptosis in human DU145 cells assessed as chromatin shrinkage at 5 uM after 24 hrs by Hoechst 33258 staining-based fluorescence microscopic analysis; type: functional, cell-based
Summary of the method: (§3)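 DU145 seeded 1×10^5/well, adhered overnight, treated 24 h with compound alone or combined with TRAIL; stained with Hoechst 33258 for 30 min in the dark; nuclear morphology examined by fluorescence microscopy.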

[8] = test system: MCF7; experiment: Antiproliferative activity against human MCF7 cells after 72 hrs by MTT assay; type: functional, cell-based; conditions: MCF7, 72 h; summary of the method: as §2
[9] = test system: DU-145; experiment: Induction of apoptosis in human DU145 cells assessed as cell rounding at 5 uM after 24 hrs in presence of TRAIL by Hoechst 33258 staining-based fluorescence microscopic analysis; type: functional; summary of the method: as §3
[10] = test system: DU-145; experiment: Inhibition of colony formation in human DU145 cells after 21 days by crystal violet staining-based assay; type: functional, cell-based
Summary of the method: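 DU145 seeded 4000/well, grown 4 days, then medium with compound at various concentrations for 21 days; PBS washed, fixed in 4% paraformaldehyde, stained with 0.1% crystal violet; colonies (>10 cells) counted; inhibition = (1 − treated/control colonies) × 100%.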

[11] = test system: DU-145; experiment: Growth inhibition of human DU145 cells at 2.5 uM by MTT assay; type: functional, cell-based; conditions: TDE = time-dependent effect
Summary of the method: (§4)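 DU145 growth inhibition measured by MTT; time course at 24, 48 and 72 h; combination arm used recombinant TRAIL at 100 ng/mL together with compound (2.5 or 5.0 µM); mean ± SD, experiment repeated three times, Student's t test.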

[12] = test system: DU-145; experiment: Induction of apoptosis in human DU145 cells assessed as cell rounding at 5 uM after 24 hrs by Hoechst 33258 staining-based fluorescence microscopic analysis; type: functional; summary of the method: as §3
[13] = test system: DU-145; experiment: Induction of apoptosis in human DU145 cells assessed as increase in caspase-3/7 activity at 5 uM after 24 hrs in presence of TRAIL by Caspase-Glo 3/7 assay relative to control; type: functional
Summary of the method: (§5)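 DU145 treated 24 h with compound alone or with TRAIL (100 ng/mL); caspase-3/7 activity measured by Caspase-Glo 3/7 luminescent protocol relative to untreated control; three independent experiments, mean ± SD, Student's t test.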

[14] = test system: DU-145; experiment: Induction of apoptosis in human DU145 cells assessed as formation of apoptotic bodies at 5 uM after 24 hrs by Hoechst 33258 staining-based fluorescence microscopic analysis; type: functional, cell-based; summary of the method: as §3
[15] = test system: DU-145; experiment: Induction of apoptosis in human DU145 cells assessed as chromatin shrinkage at 5 uM after 24 hrs in presence of TRAIL by Hoechst 33258 staining-based fluorescence microscopic analysis; type: functional, cell-based; summary of the method: as §3
[16] = test system: DU-145; experiment: Growth inhibition of human DU145 cells at 2.5 uM after 72 hrs in presence of TRAIL by MTT assay relative to control; type: functional; conditions: DU-145, 72 h, read-out: GI; summary of the method: as §4
[17] = test system: DU-145; experiment: Antiproliferative activity against human DU145 cells after 72 hrs by MTT assay; type: functional, cell-based; conditions: DU-145, 72 h; summary of the method: as §2
[18] = test system: DU-145; experiment: Growth inhibition of human DU145 cells at 2.5 uM after 24 to 48 hrs by MTT assay; type: functional, cell-based; summary of the method: as §4
[19] = test system: DU-145; experiment: Induction of apoptosis in human DU145 cells assessed as necrotic cells at 5 uM after 24 hrs by Annexin V-FITC/propidium iodide staining-based high content screening assay (reference value: 1.6%); type: functional; summary of the method: as §1
[20] = test system: DU-145; experiment: Induction of apoptosis in human DU145 cells assessed as viable cells at 5 uM after 24 hrs by Annexin V-FITC/propidium iodide staining-based high content screening assay (reference value: 97.9%); type: functional; conditions: DU-145, 24 h, read-out: Activity; summary of the method: as §1
[21] = test system: DU-145; experiment: Induction of apoptosis in human DU145 cells assessed as increase in caspase-3/7 activity at 2.5 to 10 uM after 24 hrs by Caspase-Glo 3/7 assay; type: functional, cell-based; summary of the method: as §5
[22] = test system: DU-145; experiment: Induction of apoptosis in human DU145 cells assessed as formation of apoptotic bodies at 5 uM after 24 hrs in presence of TRAIL by Hoechst 33258 staining-based fluorescence microscopic analysis; type: functional, cell-based; summary of the method: as §3
[23] = test system: DU-145; experiment: Induction of apoptosis in human DU145 cells assessed as late apoptotic cells at 5 uM after 24 hrs in presence of TRAIL by Annexin V-FITC/propidium iodide staining-based high content screening assay (reference value: 0.2%); type: functional; summary of the method: as §1
[24] = test system: PC-3; experiment: Antiproliferative activity against human PC3 cells after 72 hrs by MTT assay; type: functional, cell-based; conditions: PC-3, 72 h; summary of the method: as §2

Q: What does the source list for `O=C(COc1ccc(C(=O)/C=C/c2ccccc2Cl)cc1)N[C@H]1CCOC1=O`?
A: Activity [1]: 13.4%; viability at 5 µM [2]: 84.8%; Activity [3]: 6.4%; Activity [4]: 0.1%; Activity [5]: 1.7%; IC50 [6]: 27.1 µM; Activity [7]: Active; IC50 [8]: 17.4 µM; Activity [9]: Active; inhibition [10]: Dose-dependent effect; growth inhibition (GI) [11]: Tde; Activity [12]: Active; fold change (FC) [13]: 3; Activity [14]: Active; Activity [15]: Active; inhibition of growth at 2.5 µM [16]: 50%; IC50 [17]: 3.24 µM; Activity [18]: Active; Activity [19]: 1.7%; viability at 5 µM [20]: 90.1%; Activity [21]: Active; Activity [22]: Active; Activity [23]: 1.7%; IC50 [24]: 4.61 µM
